Active and inactive are the calls of the source. The rule behind the calls is not given here.
What was measured:
Type in all cases: cell-based
[1] = target: Small conductance calcium-activated potassium channel protein 2 (Rattus norvegicus, UniProt P70604); assay: Potentiation of rat KCa2.2a expressed in HEK293 cells at -90 mV holding potential measured at 1 to 2 days by patch clamp electrophysiology
Summary of the method: (§1)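 Inside-out patches from HEK293 cells transfected (calcium-phosphate) with channel cDNA plus CaM and GFP (7:4:2). Bath (mM): 140 KCl, 10 Hepes pH 7.2, 1 EGTA, 0.1 dibromo-BAPTA, 1 HEDTA, with Ca2+ added to set free Ca2+, verified against a fluorescence standard curve. Currents taken at –90 mV and normalized to the maximal-compound response. EC50 and Hill coefficient came from a concentration–response fit. Efficacy was the maximal-compound current relative to the current at 10 µM Ca2+.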

[2] = target: Intermediate conductance calcium-activated potassium channel protein 4 (Homo sapiens) (UniProt O15554); assay: Potentiation of human KCa3.1 expressed in HEK293 cells at 0.01 to 100 uM with -90 mV holding potential measured at 1 to 2 days by patch clamp electrophysiology relative to calcium; settings: dose 0.01-100 µM, time 1-2 day; summary of the method: as §1
Chain of Intermediate conductance calcium-activated potassium channel protein 4 (Homo sapiens) (O15554 whole entry): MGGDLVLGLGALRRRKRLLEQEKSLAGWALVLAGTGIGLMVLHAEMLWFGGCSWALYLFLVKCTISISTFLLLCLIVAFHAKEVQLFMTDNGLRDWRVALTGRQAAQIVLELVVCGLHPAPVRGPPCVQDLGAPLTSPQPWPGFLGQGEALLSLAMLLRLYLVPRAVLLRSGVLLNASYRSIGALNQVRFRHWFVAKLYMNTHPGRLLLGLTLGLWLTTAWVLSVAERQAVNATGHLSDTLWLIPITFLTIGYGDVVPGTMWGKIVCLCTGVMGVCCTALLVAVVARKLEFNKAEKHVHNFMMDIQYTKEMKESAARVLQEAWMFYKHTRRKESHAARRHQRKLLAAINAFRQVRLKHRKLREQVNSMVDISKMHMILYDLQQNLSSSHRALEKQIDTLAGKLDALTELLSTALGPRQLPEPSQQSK

[3] = target: Small conductance calcium-activated potassium channel protein 1 (Homo sapiens) (UniProt Q92952); assay: Potentiation of human KCa2.1 expressed in HEK293 cells at 0.01 to 100 uM with -90 mV holding potential measured at 1 to 2 days by patch clamp electrophysiology relative to calcium; settings: dose 0.01-100 µM, time 1-2 day; summary of the method: as §1
Chain of Small conductance calcium-activated potassium channel protein 1 (Homo sapiens) (Q92952 whole entry): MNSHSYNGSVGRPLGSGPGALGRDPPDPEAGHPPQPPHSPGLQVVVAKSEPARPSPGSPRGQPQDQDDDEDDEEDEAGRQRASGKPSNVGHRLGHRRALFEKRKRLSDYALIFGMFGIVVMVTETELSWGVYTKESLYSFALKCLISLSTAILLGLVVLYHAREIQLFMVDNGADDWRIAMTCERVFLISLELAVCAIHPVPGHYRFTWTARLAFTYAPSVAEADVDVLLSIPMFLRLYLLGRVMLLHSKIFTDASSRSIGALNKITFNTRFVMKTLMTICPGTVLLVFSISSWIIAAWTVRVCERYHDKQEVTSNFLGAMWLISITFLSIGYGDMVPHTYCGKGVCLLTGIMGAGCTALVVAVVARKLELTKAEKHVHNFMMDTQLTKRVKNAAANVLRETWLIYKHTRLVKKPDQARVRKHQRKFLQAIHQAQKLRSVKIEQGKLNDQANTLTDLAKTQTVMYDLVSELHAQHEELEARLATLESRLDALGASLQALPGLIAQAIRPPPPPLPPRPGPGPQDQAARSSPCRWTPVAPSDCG

[4] = target: Calcium-activated potassium channel subunit alpha-1 (Homo sapiens) (UniProt Q12791); assay: Potentiation of human KCa1.1 expressed in HEK293 cells at 100 uM with -90 mV holding potential measured at 1 to 2 days by patch clamp electrophysiology; settings: time 1-2 day
Chain of Calcium-activated potassium channel subunit alpha-1 (Homo sapiens) (Q12791 whole entry): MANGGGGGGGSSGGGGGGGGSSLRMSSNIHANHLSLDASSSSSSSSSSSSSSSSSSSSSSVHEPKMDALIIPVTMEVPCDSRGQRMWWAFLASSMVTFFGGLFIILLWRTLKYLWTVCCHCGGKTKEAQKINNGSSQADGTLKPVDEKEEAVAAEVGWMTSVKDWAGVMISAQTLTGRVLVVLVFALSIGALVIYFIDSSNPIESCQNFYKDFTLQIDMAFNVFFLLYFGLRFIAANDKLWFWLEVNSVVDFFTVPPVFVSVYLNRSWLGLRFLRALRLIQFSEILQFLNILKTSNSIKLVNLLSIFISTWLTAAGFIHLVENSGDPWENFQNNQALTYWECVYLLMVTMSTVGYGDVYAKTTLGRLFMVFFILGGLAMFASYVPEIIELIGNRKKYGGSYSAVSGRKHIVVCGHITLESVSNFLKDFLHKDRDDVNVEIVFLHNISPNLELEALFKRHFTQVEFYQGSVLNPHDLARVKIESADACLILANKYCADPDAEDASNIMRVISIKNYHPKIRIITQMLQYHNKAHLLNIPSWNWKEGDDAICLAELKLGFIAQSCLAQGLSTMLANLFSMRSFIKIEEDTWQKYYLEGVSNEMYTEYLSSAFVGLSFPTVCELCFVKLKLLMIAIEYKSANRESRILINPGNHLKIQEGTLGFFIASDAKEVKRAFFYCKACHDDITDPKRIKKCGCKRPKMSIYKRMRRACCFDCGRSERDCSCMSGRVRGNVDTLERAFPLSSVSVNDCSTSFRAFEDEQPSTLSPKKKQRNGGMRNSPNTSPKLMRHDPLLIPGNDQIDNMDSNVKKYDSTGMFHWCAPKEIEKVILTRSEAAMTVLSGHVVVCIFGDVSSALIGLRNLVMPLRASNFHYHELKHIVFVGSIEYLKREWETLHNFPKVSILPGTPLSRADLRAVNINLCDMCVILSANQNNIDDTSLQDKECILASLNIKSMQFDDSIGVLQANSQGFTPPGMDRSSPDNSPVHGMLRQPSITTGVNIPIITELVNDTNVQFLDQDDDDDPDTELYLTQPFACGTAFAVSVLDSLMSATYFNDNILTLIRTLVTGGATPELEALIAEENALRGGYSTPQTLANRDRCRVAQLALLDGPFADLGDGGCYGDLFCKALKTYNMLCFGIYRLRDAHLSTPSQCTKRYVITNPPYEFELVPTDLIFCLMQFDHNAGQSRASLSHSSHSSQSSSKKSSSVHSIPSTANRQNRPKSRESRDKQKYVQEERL

[5] = test system: N1E-115; assay: Inhibition of mouse Nav1.2 expressed in mouse N1E-115 cells at 100 uM with -90 mV holding potential measured by patch clamp electrophysiology
[6] = target: Small conductance calcium-activated potassium channel protein 2 (Rattus norvegicus) (UniProt P70604); assay: Potentiation of rat KCa2.2a expressed in HEK293 cells at 0.01 to 100 uM with -90 mV holding potential measured at 1 to 2 days by patch clamp electrophysiology relative to calcium; settings: filed as positive allosteric modulator, dose 0.01-100 µM, time 1-2 day; summary of the method: as §1
Chain of Small conductance calcium-activated potassium channel protein 2 (Rattus norvegicus) (P70604 whole entry): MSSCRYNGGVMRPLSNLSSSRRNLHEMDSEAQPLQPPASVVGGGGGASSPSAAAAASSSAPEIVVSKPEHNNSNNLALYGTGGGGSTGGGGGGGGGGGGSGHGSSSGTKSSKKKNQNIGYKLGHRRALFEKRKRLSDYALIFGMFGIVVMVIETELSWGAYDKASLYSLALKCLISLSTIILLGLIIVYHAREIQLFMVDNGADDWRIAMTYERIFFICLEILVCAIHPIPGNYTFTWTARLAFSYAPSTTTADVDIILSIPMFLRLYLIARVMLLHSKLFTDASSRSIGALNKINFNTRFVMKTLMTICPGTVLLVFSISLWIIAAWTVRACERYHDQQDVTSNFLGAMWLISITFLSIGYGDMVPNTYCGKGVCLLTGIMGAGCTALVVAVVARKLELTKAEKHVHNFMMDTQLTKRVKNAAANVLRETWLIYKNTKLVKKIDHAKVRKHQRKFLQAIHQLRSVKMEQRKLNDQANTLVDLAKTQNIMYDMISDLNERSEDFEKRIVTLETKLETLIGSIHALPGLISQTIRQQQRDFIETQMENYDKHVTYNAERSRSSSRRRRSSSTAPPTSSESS

[7] = target: T1, Small conductance calcium-activated potassium channel protein 3 (Homo sapiens, UniProt Q9UGI6); assay: Potentiation of human KCa2.3 expressed in HEK293 cells at -90 mV holding potential measured at 1 to 2 days by patch clamp electrophysiology; summary of the method: as §1
T1 sequence (Q9UGI6 whole entry): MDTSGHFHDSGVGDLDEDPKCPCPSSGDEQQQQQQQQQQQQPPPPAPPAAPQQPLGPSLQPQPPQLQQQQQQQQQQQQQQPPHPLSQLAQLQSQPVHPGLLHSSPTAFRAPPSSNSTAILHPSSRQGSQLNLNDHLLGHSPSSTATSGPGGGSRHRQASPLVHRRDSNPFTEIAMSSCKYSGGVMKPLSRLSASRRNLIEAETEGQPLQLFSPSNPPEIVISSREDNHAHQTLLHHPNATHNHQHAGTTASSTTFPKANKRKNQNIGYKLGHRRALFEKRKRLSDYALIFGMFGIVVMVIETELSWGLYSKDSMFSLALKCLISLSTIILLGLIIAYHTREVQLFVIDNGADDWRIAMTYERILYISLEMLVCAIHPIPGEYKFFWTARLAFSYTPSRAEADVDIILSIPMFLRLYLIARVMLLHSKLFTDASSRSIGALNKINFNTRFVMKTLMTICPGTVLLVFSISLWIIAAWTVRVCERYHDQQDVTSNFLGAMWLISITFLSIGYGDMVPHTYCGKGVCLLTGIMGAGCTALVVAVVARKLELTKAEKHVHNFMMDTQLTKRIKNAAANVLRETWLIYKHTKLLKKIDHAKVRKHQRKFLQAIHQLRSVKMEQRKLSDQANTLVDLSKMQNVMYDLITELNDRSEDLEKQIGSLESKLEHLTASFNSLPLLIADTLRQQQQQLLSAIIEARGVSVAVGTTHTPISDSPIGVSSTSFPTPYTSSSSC

[8] = target: T1, Small conductance calcium-activated potassium channel protein 3; assay: Potentiation of human KCa2.3 expressed in HEK293 cells at -90 mV holding potential measured at 1 to 2 days by patch clamp electrophysiology relative to calcium; summary of the method: as §1

Chain of Small conductance calcium-activated potassium channel protein 2 (P70604 whole entry): as the sequence (P70604 whole entry) above

| EC50 [1] [µM] | SMILES | also measured |
| --- | --- | --- |
| > 100 | Cc1cc(Nc2ccc(S)cc2)nc(-n2nc(C)cc2C)n1 |  |
| 0.64 | Cc1cc(Nc2cc(Cl)ccc2F)nc(-n2nc(C)cc2C)n1 | Emax [2]: 2.02%; Emax [3]: 0%; Activity [4]: inactive; inhibition [5]: 50%; Emax [6]: 90%; EC50 [7]: 0.6 µM |
| > 100 | Cc1cc(C)n(-c2cc(Nc3ccc(F)c(Cl)c3)nc(N)n2)n1 |  |
| 0.99 | Cc1cc(Nc2ccc(F)c(Cl)c2)nc(-n2nc(C)cc2C)n1 | Emax [2]: 28.3%; Emax [3]: 0%; Activity [4]: inactive; inhibition [5]: 50%; Emax [6]: 90%; EC50 [8]: 0.19 µM |
| 4.51 | Cc1cn(-c2nc(C)cc(Nc3cc(Cl)ccc3F)n2)cn1 |  |
| > 100 | Cc1cc(N[C@H]2CC[C@@H](CO)CC2)nc(-n2nc(C)cc2C)n1 |  |
| > 100 | Cc1cc(N[C@@H](Cc2ccc(O)cc2)C(=O)O)nc(-n2nc(C)cc2C)n1 |  |
| 49.7 | CO[C@H]1CC[C@@H](Nc2cc(C)nc(-n3nc(C)cc3C)n2)CC1 | Emax [6]: 94.6% |
| > 100 | Cc1cc(NCCc2ccc([N+](=O)[O-])cc2)nc(-n2nc(C)cc2C)n1 |  |
| 5.03 | Cc1cc(Nc2cccc(F)c2F)nc(-n2nc(C)cc2C)n1 |  |
| > 30 | Cc1cc(Nc2cc(C(=O)O)ccc2F)nc(-n2nc(C)cc2C)n1 |  |
| 13.8 | Cc1cc(Nc2cc(Cl)ccc2F)nc(-c2coc(C)n2)n1 |  |
| > 100 | Cc1cc(N[C@H]2CC[C@@H]([N+](=O)[O-])CC2)nc(-n2nc(C)cc2C)n1 |  |
| > 100 | Cc1cc(N[C@@H](Cc2ccc(F)c(F)c2)C(=O)O)nc(-n2nc(C)cc2C)n1 |  |

The next lines start with the compound.

| SMILES | EC50 [1] [µM] | also measured |
| --- | --- | --- |
| Cc1cc(N[C@H]2CC[C@@H](F)CC2)nc(-n2nc(C)cc2C)n1 | > 100 |  |
| Cc1cc(Nc2ccc([N+](=O)[O-])cc2)nc(-n2nc(C)cc2C)n1 | > 100 |  |
| Cc1cc(N[C@H]2CC[C@@H](N)CC2)nc(-n2nc(C)cc2C)n1 | > 100 |  |
| COc1cc2nc(Nc3cc(C)nc(-n4nc(C)cc4C)n3)[nH]c2cc1OC | > 100 |  |
| Cc1cc(Nc2ccc(Cl)cc2F)nc(-n2nc(C)cc2C)n1 | 1.99 |  |
| Cc1cn(-c2nc(C)cc(Nc3ccc(F)c(Cl)c3)n2)cn1 | 38.8 |  |
| Cc1cc(Nc2ccc(C(F)(F)F)c(Cl)c2)nc(-n2nc(C)cc2C)n1 | 3.27 |  |
| Cc1cc(C)n(-c2cc(Nc3ccc(C(F)(F)F)c(Cl)c3)nc(N)n2)n1 | > 100 |  |
| Cc1cc(Nc2cc(Cl)cc(C(F)(F)F)c2)nc(-n2nc(C)cc2C)n1 | > 100 |  |
| Cc1cc(Nc2cc(F)ccc2F)nc(-n2nc(C)cc2C)n1 | 1.89 |  |
| Cc1cc(N[C@@H](Cc2ccc(C#N)cc2)C(=O)O)nc(-n2nc(C)cc2C)n1 | > 100 |  |
| Cc1cc(C)n(-c2cc(Nc3cc(Cl)ccc3F)nc(N)n2)n1 | > 100 |  |
| Cc1cc(C)n(-c2cc(Nc3cc(F)ccc3F)nc(N)n2)n1 | > 100 |  |
| Cc1cc(Nc2ccc(C(F)(F)F)cc2)nc(-n2nc(C)cc2C)n1 | 3.45 |  |
| Cc1cc(Nc2ccc(F)c(Cl)c2)nc(-c2coc(C)n2)n1 | 3.59 |  |
| Cc1cc(C)n(-c2cc(C)c(Nc3ccc(F)c(Cl)c3)nn2)n1 | 4.32 |  |
| Cc1cc(NC2CCCCC2)nc(-n2nc(C)cc2C)n1 | 7.48 | Emax [6]: 85.6% |
| Cc1cc(C)n(-c2cc(Nc3cc(F)ccc3Cl)nc(N)n2)n1 | > 100 |  |
| Cc1cc(C)n(-c2nc(N)cc(Nc3ccc(F)c(Cl)c3)n2)n1 | 6.59 |  |
| Cc1cc(C)n(-c2cc(Nc3cccc(Cl)c3)nc(N)n2)n1 | > 100 |  |
| Cc1cc(Nc2cc(F)ccc2Cl)nc(-n2nc(C)cc2C)n1 | 2.97 |  |
| Cc1cc(C)n(-c2cc(Nc3ccc(Cl)cc3F)nc(N)n2)n1 | > 100 |  |
| Cc1cc(N[C@H]2CC[C@@H](O)CC2)nc(-n2nc(C)cc2C)n1 | > 100 |  |

Source: ChEMBL document CHEMBL5038638, “Structure-Activity Relationship Study of Subtype-Selective Positive Modulators of KCa2 Channels” (J Med Chem, 2022)
